Laboratory results taken from PMC10879835 (Saudi Journal of Biological Sciences, 2024).

Tests used:
Anti-oxidant DPPH assay = details: 30 mins, absorbance at 515 nm
Method in brief: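 Lipid-nanoparticle and solution formulations of the test compound were made as 1 mg/ml stocks in methanol and diluted to 1–50 ug/ml. Ascorbic acid was the control. Each dilution was mixed 1:1 by volume with 200 μM DPPH. Absorbance at 515 nm was read after 30 min against a methanol blank. % inhibition was taken […], and IC50 came from regression of mean % inhibition on log concentration.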

α-amylase = assay: α-Amylase inhibitory assay; type: biochemical; details: at 100 µg/mL
Method in brief: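 DNS method. Test compound at 25, 50, 100 and 200 µg/ml, or acarbose at 100 µg/ml as reference, was preincubated 30 min with α-amylase diluted in 20 mM sodium phosphate buffer pH 6.9. 1% w/w starch was then added and the mix held 15 min at 37 ± 0.5 °C. The reaction was stopped with DNS reagent and heated 5 min in boiling water, then read at 540 nm. % inhibition was calculated against a no-sample control and a no-enzyme blank.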

α-glucosidase = assay: α-Glucosidase inhibitory assay; type: biochemical
Method in brief: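 Test sample was preincubated 15 min at 37 °C with α-glucosidase solution (1 U/mL in 0.1 M potassium phosphate buffer, pH 6.8). 5 mM p-nitrophenyl-α-D-glucopyranoside solution was added, with a further 15 min incubation. The reaction was stopped with 0.2 M sodium carbonate and read at 405 nm. Acarbose was the positive control. % inhibition came from control and blank absorbances.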

[1] = Solubility of MG in solid lipids and surfactants; type: physicochemical; details: in Labrafil M 2130 CS
Method in brief: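 1 g of each solid lipid was held in a vial on a magnetic stirrer above its melting point. Test compound was added in increments until saturation, and the amount dissolved was recorded. Samples were filtered through a 0.45 membrane to remove undissolved solid.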

Structure (SMILES): O=C1O[C@H]([C@@H](O)CO)C(O)=C1O [AA, ascorbic acid]
- DPPH IC50 (Anti-oxidant DPPH assay): 23.33 µg/mL

Structure (SMILES): C[C@H]1O[C@H](O[C@H]2[C@H](O)[C@@H](O)[C@@H](O[C@H]3[C@H](O)[C@@H](O)C(O)O[C@@H]3CO)O[C@@H]2CO)[C@H](O)[C@@H](O)[C@@H]1N[C@H]1C=C(CO)[C@@H](O)[C@H](O)[C@H]1O (stereo partly shown) [Acarbose]
- α-amylase inhibitory effect (α-amylase): 78.01 ± 7.45%
- α-glucosidase inhibition (α-glucosidase): 63.43 ± 4.02%

Structure (SMILES): O=c1c2cc(O)c(O)cc2oc2cc(O)c([C@@H]3O[C@H](CO)[C@@H](O)[C@H](O)[C@H]3O)c(O)c12 [Mangiferin]
- MG solubility in solid lipid [1]: 77.63 ± 5.78 mg/g
